Screening results as filed in PubChem.
Sampled rows, rich in hits. Any-hit rate of the full collection: about 3.1%.
hERG protect: shields human hERG channel from block by proarrhythmic agents; Q12809; CHO-hERG, FluxOR thallium flux, dofetilide IC70 present; activation (rescue from dofetilide block), less the hit threshold, % at 10 µM; hit rate 0.51% among 310,000; AID 1511;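 active = activation above the mean of controls blocked by dofetilide plus 5 SD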;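 also: thallium influx through hERG after potassium depolarization seen as dye fluorescence rise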
KCNQ1 pot: human KCNQ1 channel potentiation or activation | P51787 | B-score at 10 µM | CHO-K1 KCNQ1, thallium flux FluxOR fluorescence; hits give high values | hit rate 0.35% among 310,000;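 active = fluorescence ratio B-score, a plate-corrected score, at least three library SD, with initial intensity B-score within 5 SD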
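Test system: CHO-K1 cells stably expressing KCNQ1 / Medium: assay buffer / Also added: depolarizing K+/Tl+ stimulus, K2SO4 and Tl2SO4 each 12.5 mM in 5x stock / Incubation: 90 min dye loading and 20 min compound exposure, both at room temperature / Signal: thallium influx via FluxOR fluorescence, kinetic imaging / Evaluation: B score of baseline-normalized fluorescence ratio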
KCNQ1 block: blocks the human KCNQ1 potassium channel; P51787; CHO-K1 KCNQ1, FluxOR thallium flux fluorescence; hits give high values; B-score at 10 µM; hit rate 1.3% among 310,000; AID 2642;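 active = compounds whose thallium flux B-score, printed positive for inhibition, exceeds three library SD while starting fluorescence stays within three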;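 also: channel opened by potassium depolarization with thallium stimulus after 20 min compound exposure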
KCNK9 inh: inhibitors of human KCNK9 two-pore domain potassium channel | Q9NPC2 | HEK293 KCNK9, FluxOR thallium flux fluorescence; hits give low values | B-score at 10 µM | hit rate 1.2% among 310,000 | AID 488922;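 active = ratio B-score over 3 SD below the library mean, with starting fluorescence within 5 SD of its mean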;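 also: negative B-score means less thallium flux so channel inhibition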
KCNK3 block: human KCNK3 channel inhibition, primary screen | hit rate 0.84% among 340,000 | B-score at 10 µM | CHO-KCNK3 thallium flux, FluxOR fluorescence; hits give low values | AID 602410 | O14649;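 active = B-score under library mean minus 4 SD, starting fluorescence ratio at most library mean plus 5 SD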;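 also: more negative B-score means stronger inhibition of thallium flux through KCNK3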
KCNK3 confirm: confirmation of human KCNK3 two-pore domain potassium channel inhibitors. shares compounds with KCNK3 block. CHO-KCNK3 thallium flux, FluxOR fluorescence; 0% buffer, 100% carvedilol maximal block. ratio percent of control, % at 10 µM. hit rate 99% among 2,400;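 active = ratio percent of control, averaged over triplicates, above buffer control mean plus 5 SD, cut at about 64% in these data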;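 also: ratio is the fluorescence rise from min to max over baseline after thallium stimulus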
KCNK3 noninduced: activity in cells without induced KCNK3 expression; shares compounds with KCNK3 block; non-induced KCNK3 parental cells, FluxOR thallium flux; hits give low values; thallium flux ratio (lower = more inhibition) at 10 µM; hit rate 40% among 2,400; AID 651747;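 active = thallium flux ratio, averaged over three wells, more than 5 SD below the buffer control mean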;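 also: host cells are CHO cells without KCNK3 induction; ratio is peak minus trough fluorescence over baseline then normalized to buffer controls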
* hit, by the source's call; i = inactive; · = no result given.

SMILES | hERG protect | KCNQ1 pot | KCNQ1 block | KCNK9 inh | KCNK3 block | KCNK3 confirm | KCNK3 noninduced
Cc1cc(C)n(-c2ccc(C(=O)OCC(=O)c3c(N)n(C)c(=O)n(C)c3=O)cc2)n1 | -3.8 | i | i | i | i | · | ·
COc1ccc(-c2[nH]c3ccccc3c2SCCNC(=O)c2ccccc2)cc1 | -15.0 | i | i | i | -9.63* | 117.0* | 0.14*
CC(C)NC(=O)c1cccc(Cn2cc(Cl)cn2)c1 | -0.8 | i | i | i | i | · | ·
CN(c1ccccc1)S(=O)(=O)c1cccc(NC(=O)c2ccc3ncsc3c2)c1 | -13.5 | i | i | -7.14* | -9.48* | 130.0* | 0.135*
COc1cccc(C(=O)NCCSCc2ccccc2Cl)c1 | -16.0 | i | i | i | -9.81* | 98.7* | i
C/C(=N\Nc1cc(C)nc(-c2ccccc2O)n1)c1ccccc1O | -21.4 | i | 10* | i | -9.07* | 105.7* | i
CC(C)CCNC(=O)C12CN(Cc3ccccc3)CC1C(c1ccc([N+](=O)[O-])cc1)=NO2 (stereo not given) | -9.7 | i | i | i | i | · | ·
CCOc1cccc(OCCOc2ccccc2[N+](=O)[O-])c1 | -2.5 | i | i | -7.22* | -8.7* | 110.0* | i
CCCCCCCCC(=O)Nc1cc(C)ccc1OC | -13.2 | i | i | i | -10.7* | 102.7* | i
CCCCOc1ccc(C(=O)N(Cc2ccco2)C2CCS(=O)(=O)C2)cc1 (stereo not given) | -7.1 | i | i | i | i | · | ·
Cc1ccc(C(=O)C(OC(=O)CNC(=O)c2ccc(Cl)cc2)c2ccccc2)cc1 (stereo not given) | -7.2 | i | i | i | i | · | ·
CCOC(=O)c1sc(NC(=O)C(CC)OC(=O)C(CC(C)C)NC(=O)c2ccccc2)nc1C (stereo not given) | -11.3 | i | i | i | -10.6* | 108.0* | i
COc1ccccc1CN(C)C(=O)c1cc(-c2cccs2)nc2ccccc12 | -14.0 | i | i | i | -12.5* | 119.0* | 0.136*
O=C1/C(=C/c2ccco2)Oc2c1ccc(O)c2CN1CCCCC1 | -37.4 | i | i | i | i | · | ·
CC(=O)Nc1ccc(S(=O)(=O)N(C)CC(=O)OCC(=O)c2ccc3c(c2)NC(=O)CO3)cc1 | · | · | · | · | i | · | ·
O=C(NCc1cc([N+](=O)[O-])ccc1O)c1cc(-c2ccncc2)nc2ccccc12 | -10.2 | i | i | i | -10.7* | 100.3* | 0.144*
O=C(NC1CCN(Cc2ccccc2Cl)CC1)c1ccccc1 | -4.1 | i | i | i | i | · | ·
Cc1nn(C(C)(C)C)c(OC(=O)c2cccs2)c1Sc1ccccc1 | -7.6 | i | i | -8.06* | -12.2* | 101.0* | i
COCc1cc(N2CCOCC2)nc(-c2ccccc2)n1 | -4.2 | i | i | i | i | · | ·
CCCS(=O)(=O)c1c(S(=O)(=O)CCC)c2ccc(C(N)=O)cn2c1C(=O)c1ccc(F)cc1 | -9.1 | i | i | -7.41* | -11.9* | 91.0* | i
Cc1ccc(NC(=O)c2ccc(Cl)c(S(=O)(=O)N3CCc4ccccc43)c2)nc1 | · | · | · | · | -11.5* | 144.3* | 0.133*
CC1(C)CC(NC(=O)c2cccc(Cl)c2)CC(C)(C)N1 | -2.8 | i | i | i | i | · | ·
CCN(c1cccc(C)c1)S(=O)(=O)c1ccc(-c2cc(C)no2)s1 | -8.8 | i | i | i | -8.79* | 102.7* | i
O=C(O)c1ccccc1NC(=S)NC(=O)c1sc2ccccc2c1Cl | -3.7 | i | i | i | i | · | ·
Cc1cccc(CSC2=NCCN2S(=O)(=O)c2ccc(F)cc2)c1 | -9.1 | i | i | i | -8.87* | 105.0* | i
SMILES | hERG protect | KCNQ1 pot | KCNQ1 block | KCNK9 inh | KCNK3 block | KCNK3 confirm | KCNK3 noninduced
Cc1cccc2cc(CN(Cc3ccco3)C(=O)Nc3cccc(C#N)c3)c(Cl)nc12 | -10.8 | i | 6* | i | -9.3* | 122.3* | 0.139*
Cc1cccc(C)c1NC(=O)CNC(=O)c1ccc(COc2ccccc2)o1 | · | · | · | · | i | · | ·
Cn1c(-c2ccc3c(c2)OCO3)cc(=O)c2ccccc21 | -6.5 | i | i | i | i | · | ·
O=C(c1cccc([N+](=O)[O-])c1)N1CCN(S(=O)(=O)N2CCCCC2)CC1 | -7.0 | i | i | i | i | · | ·
COc1ccc2c(c1)C(SCC(=O)NCCc1ccc(Cl)cc1)CC(C)(C)O2 (stereo not given) | -12.7 | i | i | i | -9.02* | 78.0* | i
COc1cccc(-c2nc(CS(=O)(=O)CC(=O)NC3CCC(C)CC3)c(C)o2)c1 (stereo not given) | -6.3 | i | i | i | -10.4* | 0.0 | i
O=C(COC(=O)c1n[nH]c(=O)c2ccccc12)Nc1cccc(S(=O)(=O)N2CCOCC2)c1 | · | · | · | · | i | · | ·
COc1ccc(NC(=O)CN(C)C(=O)CNC(=O)c2cccs2)cc1 | -10.4 | i | i | i | i | · | ·
Cc1ccccc1C(=O)NC(=S)NCCc1ccccc1 | -3.3 | i | i | i | i | · | ·
COc1cc2ccccc2cc1C(=O)N1CC(C)CC(C)C1 (stereo not given) | -18.5 | i | i | i | i | · | ·
Cc1ccc(CN2CCN(/N=C/c3ccc(Cl)c([N+](=O)[O-])c3)CC2)cc1 | -0.9 | i | i | i | -8.73* | 121.0* | i
NS(=O)(=O)c1cccc(NC(=O)CSc2nc3ccccc3c(=O)n2Cc2ccco2)c1 | · | · | · | · | i | · | ·
CCCCCn1c(N)c(-c2nc3ccccc3s2)c2c([N+](=O)[O-])nn(C)c(=O)c21 | -42.9 | i | 11* | i | -11.3* | 101.7* | 0.147*
COC(=O)C1CCN(c2nc3ccccc3nc2C(C#N)C(=O)OCC(C)C)CC1 (stereo not given) | -7.4 | i | i | -6.84* | i | 117.3* | 0.154*
Cc1ccc(C)c(C(=O)N(Cc2nc(-c3ccc(Cl)cc3)no2)C(C)C)c1 | -9.7 | i | i | i | -8.84* | 115.0* | i
Cc1cc(Br)ccc1NC(=O)c1ccco1 | -10.5 | i | i | i | i | · | ·
Cc1ccc(SCCNC(=O)/C=C/c2ccccc2Cl)cc1 | -13.1 | i | i | i | -14.4* | 122.7* | 0.129*
Cc1cc(C(=O)CSc2nc(N)cc(N)n2)c(C)n1CC1CCCO1 (stereo not given) | · | · | · | · | i | · | ·
CC(C)c1ccc(NC(=S)Nc2cccc3ccccc23)cc1 | -7.9 | i | i | i | -8.85* | 105.3* | i
